The results in this text go back to PubChem BioAssay AID463146 (The Scripps Research Institute Molecular Screening Center, 2010).

A word on the inhibition: it is how much of the control response was suppressed.

For the experiment, the target named is Protein phosphatase methylesterase 1 (Homo sapiens) (UniProt Q9Y570). The experiment in a line: lysate PME-1 activity-based profiling inhibitors – cell lysate, gel ABPP, fluorescence, HeLa, MDA-MB-231, late-stage follow-up (AID 463146). Conditions: HeLa/MDA-MB-231 lysate, FP-Rh gel ABPP fluorescence, at 10 µM (top of the series). Put shortly: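 Material: PME-1 in HeLa or MDA-MB-231 lysate / Quantity: soluble proteome at 1 mg/mL total protein / Also added: rhodamine fluorophosphonate activity probe (FP-Rh), 1 µM final / Times: 30 min compound at 25 °C, 20 min probe / Signal: SDS-PAGE separation with in-gel fluorescence scanning of probe labeling / Benchmarks: DMSO high control, gel background low control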
Chain of Protein phosphatase methylesterase 1 (Homo sapiens) (Q9Y570 whole entry, looked up): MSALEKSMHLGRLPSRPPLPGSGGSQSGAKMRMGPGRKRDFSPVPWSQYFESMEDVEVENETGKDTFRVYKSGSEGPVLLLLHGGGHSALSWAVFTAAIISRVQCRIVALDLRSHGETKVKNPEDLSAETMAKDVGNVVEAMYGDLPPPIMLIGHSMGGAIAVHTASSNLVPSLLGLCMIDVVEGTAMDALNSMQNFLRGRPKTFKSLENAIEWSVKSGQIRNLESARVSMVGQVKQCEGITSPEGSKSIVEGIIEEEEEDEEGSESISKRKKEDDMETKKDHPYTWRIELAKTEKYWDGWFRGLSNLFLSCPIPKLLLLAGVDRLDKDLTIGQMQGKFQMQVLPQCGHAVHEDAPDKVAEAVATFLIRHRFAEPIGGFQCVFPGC

`COC(=O)N1C(=O)[C@@](c2ccccc2)(C2CCCC2)N1C(=O)OC`: the inhibition (HeLa Lysate) is 100%. With `COC(=O)N1C(=O)[C@](c2ccccc2)(C2CCCCC2)N1C(=O)OC`, the inhibition by setting is: (HeLa Lysate) 100%; (MDA-MB-231 Lysate) 100%. Regarding `COC(=O)N1C(=O)[C@@](c2ccccc2)(C2CCCCC2)N1C(=O)OC`, for the setting “HeLa Lysate”, the inhibition is 100%.

Consider `COC(=O)N1C(=O)[C@](c2ccccc2)(C2CCCC2)N1C(=O)OC`, for which the inhibition was 100% (HeLa Lysate) and 100% (MDA-MB-231 Lysate).
